Rtt109 Vps75 = inhibitors of C. albicans Rtt109/Vps75 HAT, primary screen, biochemical, ThioGlo CoA-SH fluorescence, plate reader; Histone acetyltransferase RTT109 (Candida albicans (strain SC5314 / ATCC MYA-2876)), …; purified Rtt109/Vps75, 4 h; inhibition, % at 34.9 µM; actives 0.16% (n = 330,000);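 active = inhibition of at least 50% in every replicate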
TPT1 inhibitor = Candida albicans TPT1 enzyme inhibitors, primary screen, biochemical, fluorescence polarization; inhibition, % at 5 µM; actives 0.81% (n = 300,000); tRNA 2'-phosphotransferase TPT1 (Candida albicans SC5314); AID 1962, 2009; recombinant caTPT1, FP RNA substrate dephosphorylation;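 active = inhibition above the mean of all tested compounds plus 3 SD, set per screening campaign, cut at about 24% in these data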;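 also: plate controls were DMSO alone for no effect and ferristatin control at 100 nM for full effect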
HNF4A DNA FP = change in binding of human HNF4A to DNA, primary screen, biochemical, fluorescence polarization, FITC-DNA; Hepatocyte nuclear factor 4-alpha (Homo sapiens), P41235; 1 h; actives 0.3% (n = 360,000); activity change, % at 10 µM; in the data active = activity change above about 30%, passing the limit was not always enough
CSN deneddyl inh = inhibitors of CSN-mediated cullin deneddylation, primary screen, biochemical, fluorescence polarization, uHTS. COP9 signalosome complex subunit 5 (Homo sapiens), Q92905. Purified CSN, SCF-Nedd8-OG deneddylation. inhibition, % at 12.5 µM. actives 0.38% (n = 360,000). AID 651999, 2013;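 active = pattern-corrected inhibition above about 35%, with an unprinted fluorescence ratio check between 0.5 and 1.5, limit read from the data, passing the limit was not always enough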;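 also: 0% = enzyme with substrate and 100% = substrate without enzyme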
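Test system: Human Csn5 produced in HEK293T cells | Compound: 12.5 µM single point | Times: 90 min, room temperature | Signal: Fluorescence polarization readout | Read-out basis: % inhibition of substrate cleavage by Csn5 | Controls: no-enzyme wells high, enzyme-with-substrate wells low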
HNF4a DNA conf = change in HNF4A binding to DNA, retest, confirmation, biochemical, fluorescence polarization, FITC-DNA; shares compounds with HNF4A DNA FP; 1 h; activity change, % at 12.5 µM; actives 99% (n = 210); call rule not given here
* marks the source's active call; other numbers are inactive results; / = no result shown. Sampled rows, rich in hits. Any-hit rate of the full collection: about 1.2%.

SMILES	Rtt109 Vps75	TPT1 inhibitor	HNF4A DNA FP	CSN deneddyl inh	HNF4a DNA conf
CCN(CC(=O)Nc1c(F)cccc1F)C(=O)CSc1nc(C)cc(C)n1	-7.2	-6.3	-3.0	2.6	/
CCS(=O)(=O)N1N=C(c2ccccc2)CC1c1ccc2nccnc2c1 (centres undefined)	-0.1	-0.1	53.4*	19.3	75.3*
Cc1nc(CSc2nsc(/C=C/N(C)C)c2C#N)cs1	-1.9	/	70.2*	44.9*	62.0*
Cc1ccc(C)c(NC(=O)c2ccc3c(c2)CCN3S(C)(=O)=O)c1	/	/	0.6	0.2	/
C=CCN1C=C/C(=C\C=C(C#N)C#N)c2ccccc21	-0.4	15.7	94.4*	35.2*	111.2*
Cc1cccc(NC(=O)c2cc3c(=O)n4ccccc4nc3s2)c1	3.7	-0.7	44.9*	8.8	55.0*
COc1ccc(/C=N/NC(=O)c2ccccc2OC)cc1COc1ccccc1[N+](=O)[O-]	3.4	-3.0	83.0*	101.5*	59.6*
CCOC(=O)[C@@H]1[C@H]2COc3cc(OC)ccc3[C@H]2N2C(=O)N(c3ccc(C(F)(F)F)cc3)C(=O)[C@]12C	0.1	/	1.9	-4.6	/
Cc1onc(-c2ccccc2)c1C(=O)N1CCC(C)(C(=O)O)C1 (centres undefined)	/	/	0.5	3.8	/
COc1ccc(CC(=O)Nc2ccc(-c3nnc(-c4ccccc4)o3)cc2)cc1OC	4.8	0.6	36.4*	45.7*	72.8*

High-throughput results (PubChem BioAssay)
